Laboratory results published in ChEMBL document CHEMBL1133148 (Bioorg Med Chem Lett, 2000).

Tests used:
[1] = target: T1, Mu-type opioid receptor (Rattus norvegicus, UniProt P33535); assay: Concentration required for inhibition of [3H]DAMGO binding to Opioid receptor mu 1 in rat brain membranes; assay type: cell membranes
Summary of the method: (§1)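 Rat brain minus cerebellum, homogenised in 0.32 M sucrose and spun. The membrane pellet was preincubated 1 h at room temperature in Tris pH 7.5/NaCl to strip endogenous opioids. Filtration, scintillation counting.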

[2] = target: T1, Mu-type opioid receptor; assay: Binding affinity towards Opioid receptor mu 1; summary of the method: as §1

T1 sequence (P33535 whole entry): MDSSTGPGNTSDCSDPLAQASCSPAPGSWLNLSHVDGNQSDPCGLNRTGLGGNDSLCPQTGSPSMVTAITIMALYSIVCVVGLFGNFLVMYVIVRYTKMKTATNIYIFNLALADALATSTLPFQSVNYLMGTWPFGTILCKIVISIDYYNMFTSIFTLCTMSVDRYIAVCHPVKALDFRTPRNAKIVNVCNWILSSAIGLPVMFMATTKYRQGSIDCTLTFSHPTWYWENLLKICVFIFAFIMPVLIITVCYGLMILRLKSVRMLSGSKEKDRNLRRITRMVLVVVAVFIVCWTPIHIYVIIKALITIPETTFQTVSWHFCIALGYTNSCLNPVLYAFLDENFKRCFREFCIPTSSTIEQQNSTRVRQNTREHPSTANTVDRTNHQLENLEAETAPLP

| Structure (SMILES) | IC50 [1] [nM] | Ki [2] [nM] |
| --- | --- | --- |
| NC(=O)[C@H](Cc1ccccc1)NC(=O)[C@H](Cc1c[nH]c2ccccc12)NC(=O)C[C@H]1CCCN1C(=O)[C@@H](N)Cc1ccc(O)cc1 | 1.8 | 0.33 |
| NC(=O)[C@H](Cc1ccccc1)NC(=O)[C@H](Cc1c[nH]c2ccccc12)NC(=O)[C@@H]1CCCN1C(=O)CC(N)c1ccc(O)cc1 (stereo partly drawn) | – | > 1000 |
| NC(=O)[C@H](Cc1ccccc1)NC(=O)[C@H](Cc1c[nH]c2ccccc12)NC(=O)C[C@@H]1CCCN1C(=O)[C@@H](N)Cc1ccc(O)cc1 | 72 | 10.4 |
| NC(=O)CC(NC(=O)[C@H](Cc1c[nH]c2ccccc12)NC(=O)[C@@H]1CCCN1C(=O)[C@@H](N)Cc1ccc(O)cc1)c1ccccc1 (stereo partly drawn) | 680 | 908 |
| NC(=O)[C@H](Cc1ccccc1)NC(=O)CC(NC(=O)[C@@H]1CCCN1C(=O)C(N)Cc1ccc(O)cc1)c1c[nH]c2ccccc12 (single isomer, unassigned) | – | > 1000 |
